Test results published in PubChem BioAssay AID1258 (University of Pittsburgh Molecular Library Screening Center, 2008).
Out of some 1,100 compounds screened, about 150 (14%) were called active. Another 1% or so got no clear call; they are omitted. These entries were drawn from the full list. A number with no mark means an inactive call.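 The calls were made as follows: active = inhibition above about 50% in both repeat tests (limit read from the data); inconclusive = one repeat under the set limit, the other over it; inactive = both repeats under the set limit.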

Assay: antileishmanial activity against promastigotes – 1 µM repeat of primary hits, confirmation (AID 1258)
Conditions: L. major promastigote growth, resazurin fluorescence, 48 h; at 1 µM; hits give high values
How it was run: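 Assay system: L. major promastigotes | Input: 5,000 promastigotes per well | Dosing: 1 µM single concentration | Buffer or medium: M199, 10% heat-inactivated FBS | Read-out basis: Promastigote viability as inhibition relative to DMSO MAX/MIN controls | Benchmarks: DMSO high/low controls plus tamoxifen reference | Times: 44 h compound exposure, 4 h dye incubation, 28 °C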

SMILES	inhibition
Cc1nc(N2CCOCC2)c2c(C)c(C(=O)Nc3ccc(C(F)(F)F)cc3)sc2n1	15.1%
Cc1nn(CC2CC2)c(=O)n1N(C)c1ncc(C(F)(F)F)cc1Cl	-15.7%
CC(=O)NC1C(Oc2ccc(C)cc2)OC2COC(c3ccco3)OC2C1O (stereo unspecified)	-11.1%
c1ccc(CC2CCN(c3nc4ccccc4n4cnnc34)CC2)cc1	-11.4%
Fc1cc(F)c2nc(Nc3nc4c(F)cccc4s3)sc2c1	-9.65%
Cc1cc(/C=C(/C#N)C(=O)Nc2ccc(Cl)cc2)c(C)n1-c1cccnc1	-3.48%
COc1ccc(COC(=O)c2n[nH]c3ccccc23)cc1F	-13%
O=C1N(Cc2ccc3c(c2)OCO3)c2ccccc2C1(O)c1c[nH]c2ccccc12 (stereo unspecified)	0.0749%
CC(C)Cc1nn2c(=O)cc(O)nc2s1	-1.83%
Cc1nc([N+](=O)[O-])nn1C12CC3CC(CC(Br)(C3)C1)C2	38.5%
Cn1c(-c2sc3cc(C(F)(F)F)cnc3c2-c2ccccc2)n[nH]c1=S	-17.6%
Cc1nn(-c2ccccc2)c2sc(C(=O)N(Cc3ccco3)C(C)C(=O)NC(C)(C)C)cc12 (stereo unspecified)	-6.73%
CC1(C)CC(=O)c2c(n(S(=O)(=O)c3ccccc3)c3ccc(NS(=O)(=O)c4ccccc4)cc23)C1	-25.3%
N#Cc1ccc(N2Cc3ccccc3/C2=N/C(=O)Nc2ccc(Cl)cc2)cc1	14%
c1ccc(Cc2cc[n+](Cc3ccccc3)cc2)cc1	-17.2%
Clc1ccc(-n2nnnc2-c2cnc(-c3ccccn3)nc2-c2cccs2)cc1	-17.1%
O=C(NC(Cc1c[nH]c2ccccc12)C(=O)N/N=C/c1ccc(Br)cc1)c1cccs1 (stereo unspecified)	-12.7%
c1ccc2cc(OCCN3CCCC3)ccc2c1	12.5%
CN(C)c1ccc(/C=C2\NC(=S)N(Cc3ccccc3)C2=O)cc1	-11.8%

SMILES	inhibition
CCc1ccc(-c2nn(-c3ccccc3)cc2CSC(=N)N)cc1	46.8%
O=C(c1ccc(-c2ccccc2)cc1)C1CCCN(C(=O)c2cncs2)C1 (stereo unspecified)	-12.9%
COc1ccc2c(c1)C=CC1(O2)N(CCO)c2ccccc2C1(C)C (stereo unspecified)	-3.93%
c1ccc(-c2cc(-c3nnc4sc(-c5ccccn5)nn34)[nH]n2)cc1	50.6% (active)
N#Cc1ccc(-c2nc3cc(C#N)c(C#N)cc3nc2-c2ccccc2)cc1C#N	-5.54%
Cc1ccc(CN(N=Nc2nonc2N)c2nonc2N)c(C)c1	-2.38%
Cc1nnc(-c2ccc(Oc3ccc(C)c(C)c3)c([N+](=O)[O-])c2)o1	-11.1%
CN(C)Cc1ccccc1C1(O)c2ccccc2CSc2ccccc21 (stereo unspecified)	-1.45%
COc1ccc2[nH]c(C)c(CCN(Cc3cccs3)C(=S)Nc3ccccc3OC)c2c1	28.7%
CCOC(=O)N1CCN(C(c2cccnc2)c2ccc3cccnc3c2O)CC1 (stereo unspecified)	-7.1%
CC12CCC(C(=O)N(NC(=O)c3ccccc3O)C1=O)C2(C)C (stereo unspecified)	-15.5%
O=C(/C=C/Sc1ncn[nH]1)c1ccc(Cl)cc1	29.4%
Cc1c(Br)cc(C(=O)N2CCCCCC2)c(C)c1C	-3.85%
CCc1nc(C)cn1S(=O)(=O)c1cc(OC)c(C)cc1C	0.254%
Cc1cccc(-n2c(C)cc(/C=N/NC(N)=S)c2C)c1	15.8%
Nc1cccc(-c2cc(-c3ccccc3)nc(-c3cccc(N)c3)n2)c1	-6.75%
C=CCNc1nnc(SCC(=O)N2CCCCC2)c2ccccc12	-6.19%
Cc1ccc(Nc2nc(CSc3nnnn3-c3ccccc3)cc(=O)[nH]2)cc1	-2.73%
CCCCn1c(=S)[nH]c2cc(S(=O)(=O)N3CCCCC3)ccc21	9.63%

SMILES	inhibition
N#C/C=C\Oc1ccc(Cl)cc1N	-12.9%
Cc1cccc(-n2c(N)cc(=O)nc2SC(C)C(=O)NC2CCCCC2)c1 (stereo unspecified)	29.9%
COc1ccc(-c2cc(C(F)(F)F)nc(S(C)(=O)=O)n2)cc1OC	36.4%
CN(C)c1ccc(/C=N\S(=O)(=O)c2ccccc2)cc1	-0.93%
CC(=O)NC1C(OCc2ccccc2)OC(COC(C)=O)C(OC(C)=O)C1OC(C)=O (stereo unspecified)	-7.57%
Clc1ccc(C2=CSC3=Nc4cccc5cccc(c45)N23)cc1	-13.5%
O=C(c1cccnc1)N(c1cc2sc(=O)oc2c2ccccc12)S(=O)(=O)c1ccccc1	95.1% (active)
CCOC(=O)c1c(C2CC2)csc1NC(=O)CSCc1c(C)noc1C	-3.56%
CCOC(=O)/C(N=Nc1cc(C(=O)O)cc(C(=O)O)c1)=C(\O)CCl	-4.13%
CS(=O)(=O)Nc1cccc(C2=NN(S(=O)(=O)c3ccccc3)C(c3cccs3)C2)c1 (stereo unspecified)	-8.88%
O=C(Nc1ccc2ccccc2c1)Nc1ccc2snnc2c1	-30.1%
CCOC(=O)C1=C(CC)Nc2ccccc2N=C1NC(=O)c1cccc(S(=O)(=O)N2CCCC2)c1	-9.84%
N#Cc1ccccc1-n1c(N)c(C(=O)N2CCCC2)sc1=S	-0.236%
CNC(=S)N/N=C/c1cn(Cc2ccc(C)cc2)c2ccccc12	-4.3%
O=C(CCN1C(=O)c2ccccc2C1=O)Nc1cccc(F)c1	-12.6%
COCCN(CCOC)S(=O)(=O)c1ccc(C(=O)Nc2nc3c(s2)CCc2ccccc2-3)cc1	-8.24%
c1ccc(C2CCC(N3CCC(N4CCCCC4)CC3)CC2)cc1 (stereo unspecified)	59.2% (active)
COC(=O)C1=C(C)N(c2ccc(C)cc2)/C(=C/c2ccc(O)cc2)C1=O	8.89%
